# ChEMBL document CHEMBL1125416, “Synthesis and antiulcer activity of novel 5-(2-ethenyl substituted)-3(2H)-furanones” (1992)
# Assays:
# [1] = system: Rattus norvegicus; assay: Inhibitory activity against ethanol-induced lesions, which was administered after 1 hr of oral dosing in pylorus-ligated rat model.; format: functional
# [2] = system: Rattus norvegicus; assay: Evaluated for the duration of cytoprotective effect, in Ethanol-Necrosis model, that causes inhibition of ulceration. Absolute ethanol was administered at 8 hr after dosing; format: functional; design: concentration or dose not given beside the values
# How it was run: (§1)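 Male Sprague-Dawley rats (180–210 g), fasted 18–24 h with water available, dosed orally with drug or vehicle 4, 6 or 8 h before absolute ethanol (1 mL per rat po). Rats killed 1 h after ethanol, stomachs kept moist with saline and scored blind by ulcer size (mm²) and number per size class. Percent inhibition is taken against the vehicle group mean score.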
# [3] = organism: Rattus norvegicus; assay: Effective dose that inhibits formation of induced gastric lesions.; format: functional; conditions: Stomach
# How it was run: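 Male Sprague-Dawley rats (180–210 g), fasted 18–24 h with water allowed, dosed orally 1 h before absolute ethanol (1 mL/rat po) and killed 1 h later. Lesions scored blind by size (mm²) and number, expressed as % inhibition versus vehicle mean. Groups of ≥10 rats; Dunnett's test (p < 0.01).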
# [4] = system: Rattus norvegicus; assay: Compound was evaluated for the duration of cytoprotective effect, in Ethanol-Necrosis model, that causes inhibition of ulceration. Absolute ethanol was administered at 6 hr after dosing; format: functional; how it was run: as §1
# [5] = system: Rattus norvegicus; assay: Evaluated for the duration of cytoprotective effect, in Ethanol-Necrosis model, that causes inhibition of ulceration. Absolute ethanol was administered at 4 hr after dosing; format: functional; design: concentration or dose not given beside the values; how it was run: as §1
# [6] = system: Rattus norvegicus; assay: Inhibition against ethanol-induced lesions which was administered after 1 hr at a oral dosing of 10 mg/kg in pylorus-ligated rat model; format: functional
# [7] = system: Rattus norvegicus; assay: Inhibitory activity in the indomethacin model at a dose of 40 mg/kg perorally; format: functional; conditions: route oral
# How it was run: (§2)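 In male Sprague-Dawley rats (120–170 g) fasted 18 h with water ad libitum, oral test compound was given 30 min before indomethacin (20 mg/kg po). Rats killed by cervical dislocation 4 h later; stomachs opened along the greater curvature, rinsed, and lesions graded by size and number. Percent inhibition versus control, ≥10 rats per group.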
# [8] = system: Rattus norvegicus; assay: Inhibitory activity In acidified aspirin model at a dose of 16 mg/kg perorally; format: functional; conditions: route oral
# How it was run: (§3)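 Male Sprague-Dawley rats (120–180 g), fasted 18–24 h with water ad libitum. Compound or vehicle given po (10 mL/kg) 30 min before acidified aspirin (aspirin powder in 0.35 M HCl, 5 mL/kg po). Stomachs excised 5 h after aspirin and graded by ulcer size and number. Percent inhibition versus vehicle, ≥10 rats per group.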
# [9] = system: Rattus norvegicus; assay: Inhibition against ethanol-induced lesions which was administered after 1 hr at a oral dosing of 25 mg/kg in pylorus-ligated rat model; format: functional
# [10] = system: Rattus norvegicus; assay: Compound was evaluated for the duration of cytoprotective effect, in Ethanol-Necrosis model, that causes inhibition of ulceration. Absolute ethanol was administered at 8 hr after dosing; format: functional; how it was run: as §1
# [11] = organism: Rattus norvegicus; assay: Inhibitory activity In the indomethacin model.; format: functional; how it was run: as §2
# [12] = organism: Rattus norvegicus; assay: Inhibitory activity In acidified aspirin model; format: functional; how it was run: as §3
# [13] = system: Rattus norvegicus; assay: Inhibitory activity In acidified aspirin model at a dose of 40 mg/kg perorally; format: functional; conditions: route oral; how it was run: as §3
# [14] = system: Rattus norvegicus; assay: Inhibitory activity In the indomethacin model at a dose of 111 mg/kg perorally; format: functional; conditions: route oral; how it was run: as §2
# [15] = system: Rattus norvegicus; assay: Inhibitory activity in acidified aspirin model at a dose of 50 mg/kg perorally; format: functional; conditions: route oral; how it was run: as §3
# [16] = system: Rattus norvegicus; assay: Inhibitory activity In the indomethacin model at a dose of 120 mg/kg perorally; format: functional; conditions: route oral; how it was run: as §2
# [17] = system: Rattus norvegicus; assay: Compound was tested for inhibition against ethanol-induced lesions which was administered after 1 hr of oral dosing in rat ethanol-necrosis model
# [18] = system: Rattus norvegicus; assay: Compound was tested for inhibition against ethanol-induced lesions which was administered after 1 hr of at a oral dosing of 25 mg/kg in pylorus-ligated rat model; format: functional
structure (smiles),measurement,setting,value
CC1(C)OC(/C=C/c2ccnc3ccccc23)=CC1=O,ED50,[1],2.5 mg/kg
CC1(C)OC(/C=C/c2cccnc2)=CC1=O,Inhibition,[2],40%
same,ED50,[3],40 mg/kg
same,Inhibition,[4],60%
same,Inhibition,[5],43%
same,ED50,[1],9 mg/kg
CC1(c2ccccc2)OC(/C=C/c2ccccn2)=CC1=O (configuration not stated),ED50,[3],40 mg/kg
same,Inhibition,[5],28%
same,ED50,[1],5 mg/kg
CC1(C)OC(/C=C/c2ccoc2)=CC1=O,inhibition in vivo at 10 mg/kg,[6],32%
CC1(C)OC(/C=C/c2cc3ccccc3s2)=CC1=O,inhibition in vivo at 10 mg/kg,[6],17%
Cn1cccc1/C=C/C1=CC(=O)C(C)(C)O1,inhibition in vivo at 10 mg/kg,[6],32%
CC1(c2ccccc2)OC(/C=C/c2ccc(C#N)cc2)=CC1=O (configuration not stated),inhibition in vivo at 10 mg/kg,[6],4%
CC1(C)OC(/C=C/c2cnccn2)=CC1=O,inhibition in vivo at 10 mg/kg,[6],56%
CC1(C)OC(/C=C/c2ccc(Br)cc2)=CC1=O,ED50,[1],18 mg/kg
CC1(C)OC(/C=C/c2ccsc2)=CC1=O,inhibition in vivo at 40 mg/kg,[7],65%
same,Inhibition,[2],62%
same,ED50,[3],16 mg/kg
same,inhibition in vivo at 16 mg/kg,[8],0%
same,ED50,[1],4 mg/kg
CC1(C)OC(/C=C/c2ccc(C(F)(F)F)cc2)=CC1=O,inhibition in vivo at 25 mg/kg,[9],30%
CC1(c2ccc(F)cc2)OC(/C=C/c2ccc(C#N)cc2)=CC1=O (configuration not stated),inhibition in vivo at 10 mg/kg,[6],1%
CC(=O)c1ccc2c(c1)C(=O)C1(CC1)O2 [SPIZOFURONE],Inhibition,[10],0%
same,ED50,[3],100 mg/kg
same,Inhibition,[4],44%
same,Inhibition,[11],95%
same,Inhibition,[12],78%
same,Inhibition,[5],72%
same,ED50,[1],10 mg/kg
CC1(C)OC(/C=C/c2ccc(Cl)cc2Cl)=CC1=O,inhibition in vivo at 25 mg/kg,[9],20%
CC1(C)OC(/C=C/c2ccc(F)cc2)=CC1=O,Inhibition,[2],25%
same,ED50,[3],50 mg/kg
same,Inhibition,[4],50%
same,Inhibition,[5],61%
same,ED50,[1],11 mg/kg
CC1(C)OC(/C=C/c2ccc(Cl)cc2)=CC1=O,ED50,[3],40 mg/kg
same,Inhibition,[5],51%
CC1(C)OC(/C=C/c2ccccn2)=CC1=O,inhibition in vivo at 40 mg/kg,[13],77%
same,Inhibition,[2],76%
same,ED50,[3],40 mg/kg
same,inhibition in vivo at 111 mg/kg,[14],72%
same,Inhibition,[5],67%
same,ED50,[1],10 mg/kg
CC1(C)OC(/C=C/C=C/c2ccc(Cl)cc2)=CC1=O,inhibition in vivo at 10 mg/kg,[6],33%
CC1(C)OC(c2ccc(Br)cc2)=CC1=O,inhibition in vivo at 25 mg/kg,[9],36%
CC1(C)OC(/C=C/c2ccc(C#N)cc2)=CC1=O,inhibition in vivo at 50 mg/kg,[15],23%
same,Inhibition,[2],66%
same,ED50,[3],50 mg/kg
same,ED50,[1],12 mg/kg
same,inhibition in vivo at 120 mg/kg,[16],70%
CC1(C)OC(/C=C/c2ccc3ccccc3c2)=CC1=O,inhibition in vivo at 25 mg/kg,[9],43%
CC1(C)OC(c2ccc(Cl)cc2)=CC1=O,inhibition in vivo at 25 mg/kg,[9],29%
COc1ccc(C2=CC(=O)C(C)(C)O2)cc1,Inhibition,[17],30%
CC1(C)OC(c2ccccc2)=CC1=O,ED50,[1],19 mg/kg
CC1(C)OC(/C=C/c2ccc(S(C)(=O)=O)cc2)=CC1=O,inhibition in vivo at 25 mg/kg,[9],56%
CC1(C)OC(/C=C/c2ccccc2)=CC1=O,ED50,[1],17 mg/kg
CC1(C)OC(/C=C/c2cccc(C#N)c2)=CC1=O,inhibition in vivo at 10 mg/kg,[6],68%
CC1(c2ccccc2)OC(/C=C/c2ccsc2)=CC1=O (configuration not stated),inhibition in vivo at 10 mg/kg,[6],0%
CC1(c2ccccc2)OC(/C=C/c2ccncc2)=CC1=O (configuration not stated),ED50,[3],24 mg/kg
same,Inhibition,[5],31%
same,ED50,[1],6 mg/kg
CC1(c2ccc(F)cc2)OC(/C=C/c2ccsc2)=CC1=O (configuration not stated),inhibition in vivo at 10 mg/kg,[6],22%
CC1(C)OC(c2ccc(C(F)(F)F)cc2)=CC1=O,inhibition in vivo at 25 mg/kg,[9],39%
CC1(C)OC(/C=C/c2ccc(F)cc2F)=CC1=O,ED50,[3],100 mg/kg
same,Inhibition,[5],42%
same,ED50,[1],11 mg/kg
CC1(C)OC(/C=C/c2ccncc2)=CC1=O,ED50,[3],20 mg/kg
same,Inhibition,[4],46%
same,ED50,[1],4 mg/kg
CC1(C)OC(/C=C/c2ccc(Cl)c(Cl)c2)=CC1=O,inhibition in vivo at 25 mg/kg,[9],45%
CSc1ccc(/C=C/C2=CC(=O)C(C)(C)O2)cc1,inhibition in vivo at 25 mg/kg,[9],5%
CC1(C)OC(/C=C/c2ccc(F)c(F)c2)=CC1=O,Inhibition,[17],47%
CC1(C)OC(/C=C/c2cc(Cl)cc(Cl)c2)=CC1=O,inhibition in vivo at 25 mg/kg,[9],63%
CC1(c2ccccc2)OC(/C=C/c2cccnc2)=CC1=O (configuration not stated),inhibition in vivo at 10 mg/kg,[6],44%
C/C(=C\c1ccccc1)C1=CC(=O)C(C)(C)O1,inhibition in vivo at 10 mg/kg,[6],0%
CC1(C)OC(/C=C/c2cccs2)=CC1=O,inhibition in vivo at 25 mg/kg,[18],1%
CC1(c2ccc(F)cc2)OC(/C=C/c2ccccn2)=CC1=O (configuration not stated),ED50,[1],3.5 mg/kg
